Data taken from paper PMC11877486 (Science Progress, 2025).
Where a name gives a salt, the structure may show the parent alone. Read-outs that look alike come from different tables or passages of the source. One block for each compound: values may come before it. Peptide text beside a SMILES is read from it.

Columns and labels:
[1] = derived from preclinical studies; cited from earlier work
[2] = cited from earlier work
[3] = cited from earlier work; remark: listed apart in the source
[4] = cited from earlier work; for population typical value CL, previous research: critically ill patients
[5] = Plasma concentration of colistin sulfate in patients on CVVHDF; assay type: in vivo; settings: human, iv, SD
Method in brief: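 Adult patients on CVVHDF (AN69 polyacrylonitrile filter; blood flow 100–200 ml/min) received iv colistin sulfate infused over 0.5 h or 2 h. At steady state, samples were drawn from the dorsal foot artery just before dosing (Cmin) and at roughly 0.5, 1, 2, 4 and 6 h after. Plasma was stored at −80°C. Colistin A and B were measured separately by UHPLC-MS/MS on a HILIC column (LOQ 0.027 and 0.053 mg/l) and summed. AUC0−24h was calculated by the trapezoidal rule.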

Population PK model = assay type: in vivo, human
Method in brief: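 NONMEM 7.4 was fitted to 86 plasma concentrations from 20 CVVHDF patients, using FOCE to compare one- and two-compartment models. Interindividual variability was exponential. […] Validation used goodness-of-fit plots, a pcVPC with 1000 simulated patients and a 1000-sample bootstrap.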

[6] = system: isolated pathogens (CRO), mainly Klebsiella pneumoniae, Acinetobacter baumannii, Pseudomonas aeruginosa; experiment: Drug sensitivity of isolated pathogens; assay type: cell-based; settings: all isolated pathogens (CRO) of the 20 patients
[7] = cited from earlier work; for population typical value of CL: critically ill patients

Compound: CC[C@H](C)CCCCC(=O)N[C@@H](CCN)C(=O)N[C@H](C(=O)N[C@@H](CCN)C(=O)N[C@H]1CCNC(=O)[C@H]([C@@H](C)O)NC(=O)[C@H](CCN)NC(=O)[C@H](CCN)NC(=O)[C@H](CC(C)C)NC(=O)[C@@H](CC(C)C)NC(=O)[C@H](CCN)NC1=O)[C@@H](C)O [colistin sulfate] (HELM PEPTIDE1{[CC[C@H](C)CCCCC(=O)[*:2]].[Dab].T.[Dab].[Dab].[Dab].[dL].L.[Dab].[Dab].T}$PEPTIDE1,PEPTIDE1,5:R3-11:R2$$$V2.0)
protein binding rate [1]: about 50%
solubility in water [2]: water-soluble
steady-state trough concentration ([3]; CRRT group, p = 0.328 vs non-CRRT): 0.58 ± 0.30 mg/L
steady-state trough concentration ([3]; non-CRRT group): 0.64 ± 0.25 mg/L
population typical value CL, previous research ([4]; first of two values): 0.994 L/h
population typical value CL, previous research ([4]; second of two values): 1.5 L/h
plasma concentration range ([4]; non-CRRT patients): 280 to 6200 ng/mL
AUC(0-t) [5]: 12500 ± 6410 ng·h/mL
Q, bootstrap median (Population PK model; bootstrap, 1000 samples): 27.15 L/h
V1, bootstrap median (Population PK model; bootstrap, 1000 samples): 20.58 L
V2, bootstrap median (Population PK model; bootstrap, 1000 samples): 34.71 L
θCysC, bootstrap median (Population PK model; bootstrap, 1000 samples): −0.537
θwt, bootstrap median (Population PK model; bootstrap, 1000 samples): 1.189
CL, bootstrap median (Population PK model; bootstrap, 1000 samples, 989 successful): 3.18 L/h
θCysC, final model estimate (Population PK model; effect of CysC on CL, (CYSC/2.31)^θ): −0.626
θwt, final model estimate (Population PK model; effect of WT on CL, (WT/65)^θ): 1.030
clearance (Population PK model; human, plasma, iv): 61.5 mL/min
Q, final model estimate (Population PK model; intercompartmental clearance, patients on CVVHDF): 25.30 L/h
V1, final model estimate (Population PK model; volume of distribution in the central compartment, patients on CVVHDF): 20.50 L
V2, final model estimate (Population PK model; volume of distribution in the peripheral compartment, patients on CVVHDF): 33.20 L

MIC [6]: ≥ 8 µg/mL
Compound: C[C@@H](O)[C@H]1C(=O)N2C(C(=O)O)=C(S[C@@H]3CN[C@H](C(=O)N(C)C)C3)[C@H](C)[C@H]12 [meropenem]

Compound: polymyxin B sulfate
population typical value of CL ([7]; CVVH group): 4.52 L/h
AUC ([7]; CVVH group, p < 0.001 vs non-CVVH): 27940 ± 10920 ng·h/mL
population typical value of CL ([7]; non-CVVH group): 1.95 L/h
AUC ([7]; non-CVVH group): 77890 ± 35660 ng·h/mL
